Assay results taken from ChEMBL document CHEMBL1208663, “Synthesis of 2-substituted-N-[4-(1-methyl-4,5-diphenyl-1H-imidazole-2-yl)phenyl]acetamide derivatives and evaluation of their anticancer activity” (Eur J Med Chem, 2010).
Values after ≈ are worked out from the molar mass of the structure shown. Active and inactive are the calls of the source. The rule behind the calls is not given here.

Assays:
MCF7 [1] = experiment: Cytotoxicity against human MCF7 cells at 16 ug/ml after 24 hrs by MTT assay; type: functional
Outline: (§1)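 MCF-7 cells grown in DMEM with 1 mM pyruvate, 10 µg/mL insulin, 10% FBS and penicillin/streptomycin at 37 °C, 5% CO2. Exposed 24 h to 0.64–80 µg/mL (DMSO stocks diluted in medium). MTT added, A540 measured. Percent viability relative to untreated cells; IC50 derived. Three experiments with four wells per concentration.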

MCF7 [2] = experiment: Cytotoxicity against human MCF7 cells at 6.4 ug/ml after 24 hrs by MTT assay; type: functional; outline: as §1
HT-29 [3] = experiment: Cytotoxicity against human HT-29 cells at 80 ug/ml after 24 hrs by MTT assay; type: functional
Outline: (§2)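 HT-29 cells grown in McCoy's 5A with 10% FBS and penicillin/streptomycin at 37 °C, 5% CO2. Treated 24 h with 0.64, 1.6, 6.4, 16, 32 or 80 µg/mL (DMSO stock diluted in medium). MTT added, absorbance read at 540 nm. Viability taken relative to untreated control (100%); IC50 calculated. Four wells per concentration, three repeat experiments.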

MCF7 [4] = experiment: Cytotoxicity against human MCF7 cells at 80 ug/ml after 24 hrs by MTT assay; type: functional; outline: as §1
MCF7 [5] = experiment: Cytotoxicity against human MCF7 cells at 1.6 ug/ml after 24 hrs by MTT assay; type: functional; outline: as §1
MCF7 [6] = experiment: Cytotoxicity against human MCF7 cells at 32 ug/ml after 24 hrs by MTT assay; type: functional; outline: as §1
HT-29 [7] = experiment: Cytotoxicity against human HT-29 cells at 32 ug/ml after 24 hrs by MTT assay; type: functional; outline: as §2
MCF7 [8] = experiment: Cytotoxicity against human MCF7 cells at 0.64 ug/ml after 24 hrs by MTT assay; type: functional; outline: as §1
HT-29 [9] = experiment: Cytotoxicity against human HT-29 cells at 6.4 ug/ml after 24 hrs by MTT assay; type: functional; outline: as §2
HT-29 [10] = experiment: Cytotoxicity against human HT-29 cells at 0.64 ug/ml after 24 hrs by MTT assay; type: functional; outline: as §2
HT-29 [11] = experiment: Cytotoxicity against human HT-29 cells at 1.6 ug/ml after 24 hrs by MTT assay; type: functional; outline: as §2
HT-29 [12] = experiment: Cytotoxicity against human HT-29 cells after 24 hrs by MTT assay; type: functional, cell-based; details: HT-29, 24 h; outline: as §2
MCF7 [13] = experiment: Cytotoxicity against human MCF7 cells after 24 hrs by MTT assay; type: functional, cell-based; details: MCF7, 24 h; outline: as §1
HT-29 [14] = experiment: Cytotoxicity against human HT-29 cells at 16 ug/ml after 24 hrs by MTT assay; type: functional; outline: as §2
HT-29 [15] = experiment: Inhibition of DNA synthesis in human HT-29 cells by BrdU incorporation assay; type: functional, cell-based; details: TDE = time-dependent effect
Outline: (§3)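 HT-29 cells (McCoy's 5A, 10% FBS) seeded at 1 × 10^3 cells/mL. Exposed to three concentrations for 24 h and 48 h at 37 °C, with DMSO solvent control. BrdU label for 2 h, then fixation and anti-BrdU-POD for 90 min. Substrate colour read at 492 nm with blank subtracted. Triplicate wells, three experiments.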

HT-29 [16] = experiment: Induction of apoptosis in human HT-29 cells assessed as DNA fragmentation after 24 hrs by gel electrophoresis
HT-29 [17] = experiment: Inhibition of DNA synthesis in human HT-29 cells after 48 hrs by BrdU incorporation assay; type: functional, cell-based; outline: as §3
MCF7 [18] = experiment: Inhibition of DNA synthesis in human MCF7 cells after 48 hrs by BrdU incorporation assay; type: functional, cell-based
Outline: (§4)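 MCF-7 cells (DMEM, pyruvate, insulin, 10% FBS) seeded at 1 × 10^3 cells/mL. Treated at three concentrations for 24 h or 48 h at 37 °C against DMSO control. Labelled with BrdU for 2 h, fixed, then anti-BrdU-POD for 90 min. Colorimetric substrate read at 492 nm after blank subtraction. Triplicate wells, repeated three times.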

MCF7 [19] = experiment: Inhibition of DNA synthesis in human MCF7 cells by BrdU incorporation assay; type: functional, cell-based; details: TDE = time-dependent effect; outline: as §4

SMILES | Activity (MCF7 [1]) [%] | Activity (MCF7 [2]) [%] | Activity (HT-29 [3]) [%] | Activity (MCF7 [4]) [%] | Activity (MCF7 [5]) [%] | Activity (MCF7 [6]) [%] | Activity (HT-29 [7]) [%] | Activity (MCF7 [8]) [%] | Activity (HT-29 [9]) [%] | Activity (HT-29 [10]) [%] | Activity (HT-29 [11]) [%] | IC50 (HT-29 [12]) [µg/mL] | IC50 (MCF7 [13]) [µg/mL] | Activity (HT-29 [14]) [%] | inhibition (HT-29 [15]) | Activity (HT-29 [16]) | inhibition (HT-29 [17]) | inhibition (MCF7 [18]) | inhibition (MCF7 [19])
Cn1c(-c2ccc(NC(=O)CSC3=NCCS3)cc2)nc(-c2ccccc2)c1-c1ccccc1 | 41.8 | 18.6 | 75.2 | 70 | 16.2 | 52.5 | 59.4 | 10.3 | 31 | 16.8 | 30.4 | 21 (≈ 43.3 µM) | 26.7 (≈ 55.1 µM) | 43.3 |  |  |  |  | 
Cn1c(-c2ccc(NC(=O)CN3CCN(c4ccccc4)CC3)cc2)nc(-c2ccccc2)c1-c1ccccc1 | 59.6 | 37.7 | 63.7 | 72.5 | 21.3 | 63.6 | 60.5 | 12.1 | 46.5 | 17.3 | 26 | 8.6 (≈ 16.3 µM) | 10.7 (≈ 20.3 µM) | 55.4 |  |  |  |  | 
CCN1CCN(CC(=O)Nc2ccc(-c3nc(-c4ccccc4)c(-c4ccccc4)n3C)cc2)CC1 | 32.8 | 16.4 | 51.2 | 46.3 | 14.6 | 38.6 | 38.8 | 4.7 | 17.2 | 7.4 | 13.9 | 75 (≈ 156 µM) | > 80 | 28.4 |  |  |  |  | 
Cn1cnnc1SCC(=O)Nc1ccc(-c2nc(-c3ccccc3)c(-c3ccccc3)n2C)cc1 | 61.2 | 59.2 | 88 | 89.3 | 42.8 | 89.2 | 86.1 | 33.1 | 43.1 | 32 | 40.8 | 10.7 (≈ 22.3 µM) | 3.2 (≈ 6.66 µM) | 59.1 | tde | Active | Dose-dependent effect | Dose-dependent effect | tde
Cn1c(-c2ccc(NC(=O)CN3CCN(Cc4ccc(Cl)cc4)CC3)cc2)nc(-c2ccccc2)c1-c1ccccc1 | 46.2 | 33.4 | 60.7 | 52.9 | 11.8 | 52.8 | 55.6 | 4.8 | 41.5 | 11.3 | 16.4 | 12 (≈ 20.8 µM) | 21 (≈ 36.4 µM) | 52.9 |  |  |  |  | 
Cn1ccnc1SCC(=O)Nc1ccc(-c2nc(-c3ccccc3)c(-c3ccccc3)n2C)cc1 | 32.4 | 27.2 | 69.4 | 64 | 17.5 | 43.4 | 41.1 | 10.3 | 30.7 | 13.6 | 23.8 | 47.5 (≈ 99 µM) | 46.5 (≈ 97 µM) | 36.5 |  |  |  |  | 
Cn1nnnc1SCC(=O)Nc1ccc(-c2nc(-c3ccccc3)c(-c3ccccc3)n2C)cc1 | 63.7 | 55.9 | 89 | 77.7 | 34.3 | 77.5 | 84 | 21.9 | 60.6 | 38 | 49.8 | 1.6 (≈ 3.32 µM) | 4.5 (≈ 9.34 µM) | 72.5 | tde | Active | Dose-dependent effect | Dose-dependent effect | tde
